Calls of active or inactive are those of the source. No cut-off for these calls is given here.
Key:
[1] = target: T1, Amine oxidase [flavin-containing] A (Homo sapiens, UniProt P21397); assay: Inhibition of human recombinant MAOA expressed in microsomes of baculovirus-infected insect cell at 10 uM using kynuramine as substrate preincubated for 20 mins followed by protein addition measured after 30 mins by fluorescence assay relative to control; details: 0.5 h
T1 sequence (P21397 whole entry): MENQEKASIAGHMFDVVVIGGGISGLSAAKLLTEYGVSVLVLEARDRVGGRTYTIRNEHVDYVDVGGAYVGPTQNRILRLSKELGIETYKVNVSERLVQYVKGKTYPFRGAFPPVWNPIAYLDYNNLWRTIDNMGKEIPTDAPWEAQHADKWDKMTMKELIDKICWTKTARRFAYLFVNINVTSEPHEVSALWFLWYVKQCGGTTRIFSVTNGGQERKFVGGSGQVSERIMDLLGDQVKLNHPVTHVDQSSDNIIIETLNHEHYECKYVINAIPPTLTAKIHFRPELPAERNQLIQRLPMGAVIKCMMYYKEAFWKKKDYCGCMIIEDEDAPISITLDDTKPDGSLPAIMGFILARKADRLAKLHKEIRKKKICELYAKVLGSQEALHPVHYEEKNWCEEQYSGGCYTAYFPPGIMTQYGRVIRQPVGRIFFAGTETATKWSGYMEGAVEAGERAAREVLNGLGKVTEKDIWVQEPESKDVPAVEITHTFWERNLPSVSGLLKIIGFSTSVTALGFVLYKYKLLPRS
Procedure, shortened: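 Recombinant human MAO A (baculovirus-infected insect cell microsomes) with kynuramine substrate; inhibitor preincubated 20 min at 37 °C, enzyme then added and incubated 30 min more. Fluorescence at ex/em 320/400 nm. […] Triplicates, three independent experiments.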

[2] = target: T2, Amine oxidase [flavin-containing] B (Homo sapiens, UniProt P27338); assay: Inhibition of human recombinant MAOB expressed in microsomes of baculovirus-infected insect cell using kynuramine as substrate preincubated for 20 mins followed by protein addition measured after 30 mins by fluorescence assay
T2 sequence (P27338 whole entry): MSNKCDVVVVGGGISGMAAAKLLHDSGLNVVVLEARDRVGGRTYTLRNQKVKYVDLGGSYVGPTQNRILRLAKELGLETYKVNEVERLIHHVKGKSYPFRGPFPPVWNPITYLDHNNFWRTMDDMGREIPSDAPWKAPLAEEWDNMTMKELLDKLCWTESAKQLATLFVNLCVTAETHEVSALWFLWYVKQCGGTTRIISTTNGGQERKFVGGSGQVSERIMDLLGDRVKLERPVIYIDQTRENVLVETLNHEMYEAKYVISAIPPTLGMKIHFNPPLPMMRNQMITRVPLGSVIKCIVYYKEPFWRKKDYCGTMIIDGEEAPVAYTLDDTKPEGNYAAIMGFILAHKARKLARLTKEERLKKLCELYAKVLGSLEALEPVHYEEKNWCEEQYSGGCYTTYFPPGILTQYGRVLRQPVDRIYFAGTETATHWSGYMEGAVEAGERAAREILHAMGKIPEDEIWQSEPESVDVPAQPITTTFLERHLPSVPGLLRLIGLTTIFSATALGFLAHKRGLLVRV

Acetylcholinesterase [3] = target: T3, Acetylcholinesterase (Electrophorus electricus, UniProt O42275); assay: Inhibition of electric eel AChE using acetylthiocholine iodide as substrate preincubated for 20 mins followed by substrate addition measured for 5 mins by spectrophotometric Ellman's method
T3 sequence (O42275 whole entry): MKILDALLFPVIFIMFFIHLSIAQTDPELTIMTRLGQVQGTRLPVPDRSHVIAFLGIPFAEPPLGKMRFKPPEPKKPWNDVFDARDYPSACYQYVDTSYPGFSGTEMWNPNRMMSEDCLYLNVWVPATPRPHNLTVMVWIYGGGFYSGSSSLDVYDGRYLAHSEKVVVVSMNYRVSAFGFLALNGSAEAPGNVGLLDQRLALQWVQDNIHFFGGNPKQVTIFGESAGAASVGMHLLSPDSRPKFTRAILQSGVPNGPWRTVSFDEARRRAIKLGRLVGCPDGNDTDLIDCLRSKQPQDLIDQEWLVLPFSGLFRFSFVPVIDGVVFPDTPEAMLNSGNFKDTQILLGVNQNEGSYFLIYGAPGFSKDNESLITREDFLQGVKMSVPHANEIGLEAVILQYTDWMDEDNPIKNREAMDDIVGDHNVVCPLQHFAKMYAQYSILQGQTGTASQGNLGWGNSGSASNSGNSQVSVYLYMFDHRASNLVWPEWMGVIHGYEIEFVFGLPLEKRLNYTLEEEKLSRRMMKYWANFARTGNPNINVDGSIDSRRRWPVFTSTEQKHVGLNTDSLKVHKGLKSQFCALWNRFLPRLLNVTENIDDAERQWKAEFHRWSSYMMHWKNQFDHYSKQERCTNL

[4] = target: Cholinesterase (Equus caballus) (UniProt P81908); assay: Inhibition of equine serum BChE at 10 uM using butyrylthiocholine iodide as substrate preincubated for 20 mins followed by substrate addition measured for 5 mins by spectrophotometric Ellman's method relative to control
Sequence of Cholinesterase (Equus caballus) (P81908 whole entry): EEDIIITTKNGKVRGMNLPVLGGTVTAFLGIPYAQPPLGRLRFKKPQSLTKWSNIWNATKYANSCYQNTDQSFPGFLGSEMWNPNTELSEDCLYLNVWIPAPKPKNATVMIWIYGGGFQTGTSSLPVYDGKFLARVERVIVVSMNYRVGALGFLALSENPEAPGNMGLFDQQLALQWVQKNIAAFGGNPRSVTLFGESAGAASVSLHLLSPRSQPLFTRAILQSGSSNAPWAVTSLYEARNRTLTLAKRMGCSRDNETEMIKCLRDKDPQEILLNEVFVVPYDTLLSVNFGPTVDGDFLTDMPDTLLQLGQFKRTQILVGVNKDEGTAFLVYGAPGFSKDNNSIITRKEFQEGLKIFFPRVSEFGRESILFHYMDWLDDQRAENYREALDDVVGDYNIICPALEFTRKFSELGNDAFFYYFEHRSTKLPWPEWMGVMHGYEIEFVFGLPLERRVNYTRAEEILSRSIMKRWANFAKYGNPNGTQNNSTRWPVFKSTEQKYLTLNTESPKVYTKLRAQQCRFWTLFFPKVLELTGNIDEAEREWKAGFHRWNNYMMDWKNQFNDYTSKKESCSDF
Procedure, shortened: (§1)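 BChE from equine serum (13 U/mg), Ellman spectrophotometric method run in 96-well format. Seven inhibitor concentrations, 10^-4 to 10^-10 M, each in triplicate. IC50 from non-linear regression of response against log(concentration). […] Mean of three independent experiments.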

[5] = target: T1, Amine oxidase [flavin-containing] A; assay: Inhibition of human recombinant MAOA expressed in microsomes of baculovirus-infected insect cell using kynuramine as substrate preincubated for 20 mins followed by protein addition measured after 30 mins by fluorescence assay
Procedure, shortened: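 Recombinant human MAO A (baculovirus-infected insect cell microsomes) with kynuramine substrate; inhibitor preincubated 20 min at 37 °C, enzyme then added and incubated 30 min more. Fluorescence at ex/em 320/400 nm. Triplicates, three independent experiments.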

SH-SY5Y [6] = assay: Cytotoxicity against human SH-SY5Y cells assessed as inhibition of cell growth after 24 hrs by MTT assay; type: cell-based
Procedure, shortened: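 SH-SY5Y cells exposed 24 h at 37 °C to 0.1, 1, 5, 10 and 50 µM; viability read by MTT at 570 nm versus untreated cells. […] Means ± SD, n = 3.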

SH-SY5Y [7] = assay: Neuroprotective activity against H2O2-induced oxidative injury in human SH-SY5Y cells assessed as increase in cell viability at 1 to 10 uM after 24 hrs by MTT assay; type: functional, cell-based
Procedure, shortened: (§2)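 SH-SY5Y cells incubated 24 h with compound at 1 or 10 µM together with H2O2 300 µM, oligomycin-A 10 µM or rotenone 20 µM. Viability by MTT, as % of cells given neither insult nor compound. Triplicates, three repeats; mean ± SD; two-way ANOVA with Bonferroni post hoc test.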

SH-SY5Y [8] = assay: Neuroprotective activity against oligomycin-A-induced oxidative injury in human SH-SY5Y cells assessed as increase in cell viability at 1 uM after 24 hrs by MTT assay; type: functional, cell-based; procedure, shortened: as §2
SH-SY5Y [9] = assay: Neuroprotective activity against oligomycin-A-induced oxidative injury in human SH-SY5Y cells assessed as increase in cell viability at 10 uM after 24 hrs by MTT assay; type: functional, cell-based; procedure, shortened: as §2
SH-SY5Y [10] = assay: Neuroprotective activity against rotenone-induced oxidative injury in human SH-SY5Y cells assessed as increase in cell viability at 1 uM after 24 hrs by MTT assay; type: functional, cell-based; procedure, shortened: as §2
SH-SY5Y [11] = assay: Neuroprotective activity against rotenone-induced oxidative injury in human SH-SY5Y cells assessed as increase in cell viability at 10 uM after 24 hrs by MTT assay; type: functional, cell-based; procedure, shortened: as §2
[12] = Apparent permeability across apical to basolateral side in MDCK2-MDR1 cells at 5 to 75 uM by UV-visible spectroscopic method; type: ADME, cell-based, Canis lupus familiaris; details: dog, MDCK-MDR1
Procedure, shortened: (§3)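 Acceptor concentrations measured by UV–visible spectroscopy against PBS calibration curves linear over 5–75 µM. Papp (cm/sec) = (VA/(area × time)) × ([drug]acceptor/[drug]initial). Triplicates, three experiments.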

[13] = Apparent permeability across basolateral to apical side in MDCK2-MDR1 cells at 5 to 75 uM by UV-visible spectroscopic method; type: ADME, cell-based, Canis lupus familiaris; details: dog, MDCK-MDR1; procedure, shortened: as §3
[14] = Efflux ratio of apparent permeability across basolateral to apical side over apical to basolateral side in MDCK2-MDR1 cells at 5 to 75 uM by UV-visible spectroscopic method; type: ADME, cell-based, Canis lupus familiaris; details: dog, MDCK-MDR1
Procedure, shortened: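 Canine kidney MDCKII-MDR1 cells (retrovirally transfected with human MDR1 cDNA), cultured in DMEM and seeded at 100000 cells/cm2 on 0.4 µm-pore Transwell inserts. […] Apical-to-basolateral and basolateral-to-apical transport were measured, with compound quantified by UV-vis absorbance against PBS calibration curves (5–75 µM). ER = Papp BL-AP / Papp AP-BL. Triplicates, three experiments.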

[15] = Kinetic aqueous solubility of the compound in Tris-HCl buffer at pH 7.4 by turbidimetric method; type: physicochemical; details: for log(Kinetic_solubility): buffer
Procedure, shortened: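 DMSO stocks added in portions to 50 mM Tris-HCl pH 7.4 at room temperature. Light scattering read as UV absorbance increase at 580–780 nm; solubility from a bilinear fit of absorbance versus µL DMSO. Reported as logS (mol/L), mean ± SEM of three independent assays.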

[16] = Lipophilicity index, Log K of the compound at 1 mM by RP-HPLC method; type: physicochemical; details: 1000 µM
Acetylcholinesterase [17] = target: T3, Acetylcholinesterase; assay: Mixed-type inhibition of electric eel AChE using S-acetylthiocholine as substrate preincubated for 20 mins followed by substrate addition measured for 5 mins by Lineweaver-Burk plot method
Cholinesterase = Cholinesterase (Equus caballus, UniProt P81908); assay: Inhibition of equine serum BChE using butyrylthiocholine iodide as substrate preincubated for 20 mins followed by substrate addition measured for 5 mins by spectrophotometric Ellman's method; procedure, shortened: as §1
Sequence of Cholinesterase (P81908 whole entry): as above

Compound | inhibition at 10 µM [1] | IC50 [2] | IC50 (Acetylcholinesterase [3]) | inhibition [4] | IC50 [5] | IC50 (SH-SY5Y [6]) | Activity (SH-SY5Y [7]) | Activity (SH-SY5Y [8]) | Activity (SH-SY5Y [9]) | Activity (SH-SY5Y [10]) | Activity (SH-SY5Y [11]) | Papp A→B at up to 75 µM [12] | Papp B→A at up to 75 µM [13] | efflux ratio at up to 75 µM [14] | log(Kinetic_solubility) [15] | log K [16] | Ki (Acetylcholinesterase [17]) | IC50 (Cholinesterase) | solubility kinetic ([15]; Tris-HCl buffer, read-out: Kinetic_solubility)
Cc1c(C)c2ccc(OCC3CCN(Cc4ccc(Cl)cc4)CC3)cc2oc1=O | 37% | 614 nM | 9570 nM | 19% |  |  |  |  |  |  |  |  |  |  |  |  |  |  | 
Cc1c(C)c2ccc(OCC3CCCN(C)C3)cc2oc1=O.Cl (racemic) |  | 137 nM | 800 nM | 19% | 9330 nM | 30000 nM | Active | inactive | inactive | Active | Active | 22.3 ×10⁻⁶ cm/s | 20.2 ×10⁻⁶ cm/s | 0.9 | -3.67 | 1.14 |  |  | 
Cc1c(C)c2ccc(OCC3CCCN(Cc4cccc(Br)c4)C3)cc2oc1=O.Cl (racemic) |  | 110 nM | 1910 nM |  | 810 nM |  |  |  |  |  |  | 0.84 ×10⁻⁶ cm/s | 2.16 ×10⁻⁶ cm/s | 2.56 |  |  |  |  | 
Cc1c(C)c2ccc(OCC3CCCN(Cc4ccccc4)C3)cc2oc1=O.Cl (racemic) |  |  | 1030 nM |  | 2810 nM | 44000 nM |  |  |  |  |  | 24.3 ×10⁻⁶ cm/s | 14.8 ×10⁻⁶ cm/s | 0.61 | -3.92 | 2.01 | 1370 nM | 3410 nM | 119 µM

Source: ChEMBL document CHEMBL4425129, “Exploring Basic Tail Modifications of Coumarin-Based Dual Acetylcholinesterase-Monoamine Oxidase B Inhibitors: Identification of Water-Soluble, Brain-Permeant Neuroprotective Multitarget Agents” (J Med Chem, 2016)
